GC-B act = human GC-B receptor activators, primary screen, HEK293 GC-B cells, cGMP TR-FRET, EC30 CNP. 370,000 tested, 0.11% active. 0% at EC30 CNP, 100% saturating CNP. activation, % at 10 µM;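 active means activation at 10 µM reaching about 35% in either raw or pattern-adjusted values, limit read from the data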
FN deposit inh = inhibitors of fibronectin matrix deposition, primary screen, AH1F cells, Alexa488-fibronectin fluorescence, plate reader; AH1F fibroblasts, overnight; inhibition, % at 12.6 µM; 350,000 tested, 0.086% active; AID 743247, 2014;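 active means mean inhibition across replicates of 30% or more, regardless of how many single replicates reach that level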;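 further: positive control wells lacked labelled fibronectin entirely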
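Material: AH1F fibroblasts assembling fluorescent fibronectin matrix; amount: 10000 AH1F cells/well; medium: DMEM, 2% serum; reagent: Alexa488-fibronectin, 24 nM final in well; dosing: single compound dose, delivered by pin transfer; incubation: 1 h adhesion, overnight exposure; detection: fluorescence after three HBSS washes, excitation 485 nm, emission 525 nm; measure: fibronectin deposition inhibition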
GC-A act = GC-A stimulated cGMP production enhancers – HEK293 GC-A cells, cGMP TR-FRET, EC30 ANP, primary screen; activation, % at 10 µM; Atrial natriuretic peptide receptor 1 (Homo sapiens), P16066; 0% at EC30 ANP, 100% saturating ANP; 370,000 tested, 0.14% active; in the data active means activation above about 40%
CASP6 VEID inh = human caspase-6 inhibitors, primary screen, biochemical, VEID-R110 fluorescence, single point, set 2; P55212; purified caspase-6, Z-VEID-R110 cleavage fluorescence; inhibition, % at 12.5 µM; 350,000 tested, 0.53% active;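 active means mean inhibition across replicates at least about 35%, with every replicate also reaching that limit, limit read from the data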;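 further: 0% = median of neutral control wells and 100% = no fluorescence left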
NSD2 HMT inh = NSD2 histone methyltransferase inhibitors, primary screen, biochemical, AlphaScreen, single concentration, set 2; Histone-lysine N-methyltransferase NSD2 (Homo sapiens), O96028; NSD2 peptide methylation, 120 min; inhibition, % at 12.5 µM; 310,000 tested, 0.54% active; AID 743445, 2014; in the data active means inhibition above about 50%
Target sequence (O96028 whole entry, looked up): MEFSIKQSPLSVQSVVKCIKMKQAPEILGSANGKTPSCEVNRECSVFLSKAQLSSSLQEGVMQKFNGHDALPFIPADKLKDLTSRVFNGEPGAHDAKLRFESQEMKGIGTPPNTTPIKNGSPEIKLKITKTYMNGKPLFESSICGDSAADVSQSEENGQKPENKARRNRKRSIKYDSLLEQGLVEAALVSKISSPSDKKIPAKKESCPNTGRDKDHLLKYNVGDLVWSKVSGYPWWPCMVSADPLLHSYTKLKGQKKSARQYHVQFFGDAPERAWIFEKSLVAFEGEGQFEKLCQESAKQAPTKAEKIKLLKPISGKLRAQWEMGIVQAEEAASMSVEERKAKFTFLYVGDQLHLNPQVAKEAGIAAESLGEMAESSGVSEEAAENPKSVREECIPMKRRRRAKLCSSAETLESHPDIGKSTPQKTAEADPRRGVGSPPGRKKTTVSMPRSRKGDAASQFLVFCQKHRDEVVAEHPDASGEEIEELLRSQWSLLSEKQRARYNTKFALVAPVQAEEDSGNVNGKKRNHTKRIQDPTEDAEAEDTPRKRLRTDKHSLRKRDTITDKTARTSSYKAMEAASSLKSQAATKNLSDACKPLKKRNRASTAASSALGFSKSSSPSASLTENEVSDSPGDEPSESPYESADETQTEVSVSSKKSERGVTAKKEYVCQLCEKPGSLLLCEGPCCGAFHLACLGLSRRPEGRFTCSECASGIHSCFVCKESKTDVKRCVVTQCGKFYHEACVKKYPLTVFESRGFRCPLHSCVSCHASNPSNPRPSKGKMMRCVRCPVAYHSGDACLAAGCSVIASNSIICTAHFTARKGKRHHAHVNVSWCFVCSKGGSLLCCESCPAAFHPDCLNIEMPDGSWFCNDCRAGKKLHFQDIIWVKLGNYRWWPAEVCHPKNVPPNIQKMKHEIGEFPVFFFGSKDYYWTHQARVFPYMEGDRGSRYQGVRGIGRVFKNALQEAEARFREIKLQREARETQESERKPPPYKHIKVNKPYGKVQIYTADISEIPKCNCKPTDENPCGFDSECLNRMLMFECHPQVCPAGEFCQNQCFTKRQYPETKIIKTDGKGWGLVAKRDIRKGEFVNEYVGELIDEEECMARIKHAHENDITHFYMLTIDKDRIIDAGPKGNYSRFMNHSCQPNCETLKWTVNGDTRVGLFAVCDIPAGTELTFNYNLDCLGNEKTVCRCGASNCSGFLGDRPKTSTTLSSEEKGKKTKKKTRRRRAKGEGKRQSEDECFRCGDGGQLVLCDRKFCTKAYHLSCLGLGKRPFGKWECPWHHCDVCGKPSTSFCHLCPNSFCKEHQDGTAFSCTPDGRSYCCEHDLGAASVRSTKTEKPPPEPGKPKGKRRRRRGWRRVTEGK
CaV13 ICDI inh = Primary screen for inhibitors of IQ motif and Ca2+-dependent inactivation inhibitor domain binding in CACNA1D, Förster resonance energy transfer in living cells, … | inhibition, % at 12.3 µM | HEK cells, CFP/YFP FRET ICDI-IQ, plate reader, 10 min; percent FRET-ratio fall versus neutral wells | 340,000 tested, 0.098% active;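 active means mean replicate inhibition of at least 30% and at least 1% of replicates passing that level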;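 further: 0% = median of the neutral control wells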
* hit, by the source's call; nt = no result shown; + = active, no number. Compounds with a hit are over-represented: about 0.99% of the library has one in this group of screens.

SMILES	GC-B act	FN deposit inh	GC-A act	CASP6 VEID inh	NSD2 HMT inh	CaV13 ICDI inh
C[C@@H]1CN([C@@H](C)CO)C(=O)c2cc(-c3cccnc3)cnc2O[C@H]1CN(C)C(=O)Nc1ccccc1	nt	nt	nt	0	nt	nt
CCCS(=O)(=O)c1c(S(=O)(=O)CCC)c2ccc(C(N)=O)cn2c1C(=O)c1ccccc1	42*	2	35	-2	1	-21
O=C(N[C@@H]1CC[C@@H](CCNC(=O)C2CC2)O[C@@H]1CO)c1ccncc1	nt	nt	nt	-1	nt	nt
N#C/C(=C/c1ccc(O)c(O)c1)C(=O)NCc1ccc(Cl)cc1	-1	1	4	35*	78*	-3
COc1cccc(C(=O)NCC(=O)OCC(=O)C(C)(C)C)c1	0	7	-2	0	-10	-5
COc1ccc(NC(=O)Nc2ccc3c(c2)CC(=O)N([C@@H](C)CO)C[C@@H](C)[C@H](CN(C)S(=O)(=O)c2ccc(C)cc2)O3)cc1	nt	nt	nt	2	nt	nt
CCN1CCCC1CNC(=O)c1ccc2c(c1)N(Cc1ccccc1F)C(=O)c1ccccc1S2(=O)=O (stereo unspecified)	-5	15	-3	-16	15	-3
O=C(C[C@@H]1C=C[C@@H](NC(=O)c2ccncc2)[C@H](CO)O1)NCCc1ccncc1	nt	0	nt	-3	nt	nt
C[C@@H]1CN([C@@H](C)CO)C(=O)c2cc(N(C)C)ccc2O[C@@H]1CN(C)Cc1ccc(C(=O)O)cc1	nt	nt	nt	-3	nt	nt
O=C(C[C@@H]1C=C[C@@H](NC(=O)c2ccc(F)cc2)[C@@H](CO)O1)NCc1ccncn1	nt	-5	nt	87*	nt	nt
COc1ccc(-c2ccc3c(c2)C2CC3CCN2C(=O)OCc2ccccc2)cc1 (stereo unspecified)	0	+	2	0	nt	-3
C[C@H]1CN([C@@H](C)CO)C(=O)c2cc(C#CCN(C)C)cnc2O[C@@H]1CN(C)C(=O)CN1CCOCC1	nt	3	nt	1	nt	nt
O=[N+]([O-])c1ccc(N2CCCCC2)cc1N1CCOCC1	1	6	1	0	6	-3
O=C(O)C[C@H]1CC[C@H]2[C@@H](COC[C@H](O)CN2S(=O)(=O)c2ccc(Oc3ccccc3)cc2)O1	nt	9	nt	40*	nt	nt
COc1cc(OC)c(OC)cc1CCC(C)NCCC(c1ccccc1)c1ccccc1 (stereo unspecified)	-18	3	-56	1	71*	-4
CCOC(=O)c1[nH]c(C)c(C(=O)NC2CCCC2)c1C	56*	9	3	-1	nt	-2
C[C@@H]1CN([C@H](C)CO)C(=O)c2cc(C#Cc3ccccc3)cnc2O[C@@H]1CN(C)C(=O)C1CC1	nt	-6	nt	2	nt	nt
C[C@H](CO)N1C[C@H](C)[C@@H](CN(C)Cc2ccc(Cl)c(Cl)c2)Oc2ccc(NC(=O)NC3CCCCC3)cc2CC1=O	nt	nt	nt	0	nt	nt
Oc1ccc(CN2CCCCC2)c2cccnc12	-2	nt	-3	-20	1	-8
Cn1c(CSCCOc2ccccc2)n[nH]c1=S	-4	5	-2	45*	-1	-19
O=[N+]([O-])c1ccc(Cl)c2c1C1C=CCC1C(c1ccccn1)N2 (stereo unspecified)	-5	7	-13	6	nt	-11
COc1cc2c(cc1OC)/C(=C/C(=O)c1ccccc1F)NCC2	-1	18	3	15	11	-4
O=C(NC(=C(Cl)Cl)S(=O)(=O)c1ccc(Cl)cc1)c1ccccc1	1	3	-5	39*	5	-10
c1ccc(-c2nc3cnccn3c2Nc2ccc3c(c2)OCCO3)cc1	36*	-7	45*	nt	12	-4
CCCc1nn(C)c2c(=O)[nH]c(-c3ccccc3OCC)nc12	22	-3	21	-1	-3	-5
C=C(C)C(=O)Nc1cccc(C2=NOC3(C2)C[C@@H](C(N)=O)N(C(=O)/C=C/CC)C3)c1 (stereo partly specified)	-1	-6	1	44*	nt	-7
